Results on 4 compounds are retold here after ChEMBL document CHEMBL5038663, “Probing the Requirements for Dual Angiotensin-Converting Enzyme C-Domain Selective/Neprilysin Inhibition” (J Med Chem, 2022).

In experiment [1] the target is T1, Angiotensin-converting enzyme (Homo sapiens, UniProt P12821). The experiment is described as follows: Inhibition of recombinant human ACE N-domain expressed in CHO cells using Cbz-Phe-His-Leu as substrate preincubated for 15 mins followed by substrate addition and measured after 10 mins by fluorescence spectrophotometric analysis. The procedure, abridged: (§1)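 Fully glycosylated single-domain human ACE (C-domain D629, N-domain Δ36NJ) from CHO cells. Two-fold inhibitor dilution in 100 mM potassium phosphate pH 8.3, 300 mM NaCl, 10 μM ZnCl₂. Preincubation 15 min at 22 °C. 10 min at 37 °C, stopped with NaOH/o-phthalaldehyde, then HCl. Triplicates, n ≥ 2 independent experiments.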
T1 sequence (P12821 whole entry): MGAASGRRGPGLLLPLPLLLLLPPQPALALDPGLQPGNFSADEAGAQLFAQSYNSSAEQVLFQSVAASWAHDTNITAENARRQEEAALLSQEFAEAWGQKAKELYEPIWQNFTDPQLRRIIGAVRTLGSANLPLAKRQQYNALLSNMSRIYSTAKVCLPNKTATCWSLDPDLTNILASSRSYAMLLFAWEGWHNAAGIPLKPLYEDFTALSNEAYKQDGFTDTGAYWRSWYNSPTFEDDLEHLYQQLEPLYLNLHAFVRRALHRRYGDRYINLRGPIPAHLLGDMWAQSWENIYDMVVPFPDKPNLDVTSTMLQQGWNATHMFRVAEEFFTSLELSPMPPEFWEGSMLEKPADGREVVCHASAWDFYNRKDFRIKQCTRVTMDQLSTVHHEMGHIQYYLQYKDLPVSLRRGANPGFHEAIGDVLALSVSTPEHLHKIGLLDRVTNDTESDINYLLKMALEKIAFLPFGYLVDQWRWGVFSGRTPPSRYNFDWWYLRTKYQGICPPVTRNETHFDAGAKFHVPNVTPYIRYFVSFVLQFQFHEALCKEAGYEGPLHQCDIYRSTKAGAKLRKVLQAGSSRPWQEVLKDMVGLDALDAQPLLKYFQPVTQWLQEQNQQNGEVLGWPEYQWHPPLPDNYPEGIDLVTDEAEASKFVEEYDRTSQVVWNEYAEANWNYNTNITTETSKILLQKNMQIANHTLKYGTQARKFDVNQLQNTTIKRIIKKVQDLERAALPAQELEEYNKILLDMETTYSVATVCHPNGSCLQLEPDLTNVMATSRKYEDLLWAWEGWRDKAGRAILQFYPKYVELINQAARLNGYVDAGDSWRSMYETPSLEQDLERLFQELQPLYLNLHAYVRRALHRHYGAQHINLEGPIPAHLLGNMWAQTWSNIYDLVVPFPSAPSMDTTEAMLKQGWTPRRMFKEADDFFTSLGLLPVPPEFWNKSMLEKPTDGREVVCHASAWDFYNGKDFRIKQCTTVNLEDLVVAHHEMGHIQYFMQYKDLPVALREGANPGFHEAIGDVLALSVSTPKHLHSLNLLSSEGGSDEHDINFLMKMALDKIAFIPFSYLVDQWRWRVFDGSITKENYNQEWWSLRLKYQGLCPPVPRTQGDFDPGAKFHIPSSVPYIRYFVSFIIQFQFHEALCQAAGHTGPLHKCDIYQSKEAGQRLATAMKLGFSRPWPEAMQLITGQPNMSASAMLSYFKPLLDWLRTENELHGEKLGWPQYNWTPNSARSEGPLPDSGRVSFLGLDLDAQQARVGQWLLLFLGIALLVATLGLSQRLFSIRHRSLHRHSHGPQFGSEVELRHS

For the next experiment, the species on record is Homo sapiens. In words: Selectivity ratio of Ki for human ACE N-domain expressed in CHO cells to Ki for human ACE C-domain expressed in CHO cells. The experiment is classed as cell-based. The method in brief: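 Ki for each ACE domain from IC50 by Cheng-Prusoff for competitive inhibition, Ki = IC50/(1 + [S]/Km). […] Ratio taken as N-domain Ki over C-domain Ki.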

Experiment [2] addresses T1, Angiotensin-converting enzyme. The experiment is described as follows: Inhibition of recombinant human ACE C-domain expressed in CHO cells using Cbz-Phe-His-Leu as substrate preincubated for 15 mins followed by substrate addition and measured after 10 mins by fluorescence spectrophotometric analysis. The method in brief:
as §1

In another experiment the target is Neprilysin (Homo sapiens, UniProt P08473). The experiment is described as follows: Inhibition of hGH-8His-NEP expressed in CHO cells preincubated for 15 mins followed by […] peptide substrate addition by fluorescence spectrophotometric analysis. The experiment is classed as cell-based. The procedure, abridged: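 Secreted glycosylated human NEP ectodomain (hGH-8His fusion) from CHO cells, purified by cobalt affinity. Two-fold inhibitor serial dilution in 50 mM Tris pH 8.3, 0.05% Brij-35, 300 mM NaCl, 10 μM ZnCl₂. Enzyme and inhibitor preincubated 15 min at 22 °C. […] Continuous fluorescence at ex 320/em 405 nm. Triplicates, n ≥ 2 independent experiments.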
Sequence of Neprilysin (P08473 whole entry, the tested form may be a part): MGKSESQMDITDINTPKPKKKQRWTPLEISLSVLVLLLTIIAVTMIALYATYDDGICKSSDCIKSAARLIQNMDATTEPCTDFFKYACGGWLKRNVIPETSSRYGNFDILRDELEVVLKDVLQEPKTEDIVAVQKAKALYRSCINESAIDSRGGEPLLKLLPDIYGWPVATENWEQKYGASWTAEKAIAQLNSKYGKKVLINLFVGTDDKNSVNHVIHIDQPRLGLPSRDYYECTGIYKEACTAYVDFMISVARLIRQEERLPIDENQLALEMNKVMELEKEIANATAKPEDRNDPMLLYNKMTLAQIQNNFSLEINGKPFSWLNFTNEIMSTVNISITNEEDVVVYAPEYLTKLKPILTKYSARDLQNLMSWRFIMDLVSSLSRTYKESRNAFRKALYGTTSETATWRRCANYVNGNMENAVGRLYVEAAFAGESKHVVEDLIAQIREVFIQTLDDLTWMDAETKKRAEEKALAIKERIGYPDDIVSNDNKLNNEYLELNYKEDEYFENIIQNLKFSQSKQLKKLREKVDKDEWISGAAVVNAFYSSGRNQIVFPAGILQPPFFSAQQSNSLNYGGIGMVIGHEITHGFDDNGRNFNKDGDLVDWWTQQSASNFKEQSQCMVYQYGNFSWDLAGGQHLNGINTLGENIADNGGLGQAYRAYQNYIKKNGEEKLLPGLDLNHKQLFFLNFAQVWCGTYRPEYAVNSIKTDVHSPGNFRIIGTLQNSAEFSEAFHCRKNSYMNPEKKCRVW

Molecules are shown by their SMILES. pKi: −log10 of the molar value.

Turning to `CCCC[C@H](N[C@@H](CCc1ccccc1)C(=O)O)C(=O)N[C@@H](Cc1c[nH]c2ccccc12)C(=O)O`, the pKi in experiment [1] is 5.42; in experiment [2], 7.00; on Neprilysin it was 4.72. The Ratio Ki in the experiment filed under Homo sapiens worked out at 37.

`NCCCC[C@H](N[C@@H](CCc1ccccc1)C(=O)O)C(=O)N[C@@H](Cc1c[nH]c2ccccc12)C(=O)O`: the negative-log Ki (pKi) in experiment [1] is 5.77; in experiment [2], 8.05; on Neprilysin, < 3.82. Also, the Ratio Ki in the experiment listed under Homo sapiens is 189.

On to `Cc1ccc([C@H]2CC[C@@H](C(=O)O)N2C(=O)CN[C@@H](CCc2ccccc2)C(=O)O)cc1`, for which the pKi in experiment [1] is 5.47; in experiment [2] it was 6.36; on Neprilysin, < 4.30. For the same compound, the Ratio Ki in the experiment listed under Homo sapiens worked out at 8.

As for `CCCC[C@H](N[C@@H](CCc1ccccc1)C(=O)O)C(=O)N[C@@H](Cc1ccc(O)cc1)C(=O)O`, the results for the negative-log Ki (pKi) (in experiment [1]; in experiment [2]; on Neprilysin) were 6.92, 7.46 and 6.22, respectively. Also, the Ratio Ki in the experiment filed under Homo sapiens was found to be 3.5.

By pKi is commonly meant −log10 of the Ki, conventionally taken in molar units.
